# Compounds with a hit are over-represented: about 1.4% of the library has one in this group of screens.
# Platelet DG rel – modulates dense granule release in human platelets | human platelet-rich plasma, SFLLRN dense granule ATP release, luminescence | inhibition, %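 (compounds screened at 7.5 µM in platelet-rich plasma)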 | actives 0.22% (n = 300,000) | AID 1663;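 active means mean replicate score, as percent of positive control, at or above 50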
# STAT1 inh – inhibitors of IFN-gamma induced STAT1 signaling; NIH 3T3 STAT1-luciferase reporter, luminescence; inhibition, % at 5.5 µM; actives 0.35% (n = 200,000); AID 920;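 active means inhibition above a set limit, the mean inhibition across all tested compounds plus 3 SD, cut at about 34% in these data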;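 further: 0% = IFN-gamma with DMSO and 100% = IFN-gamma with 300 µM nifuroxazide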
# STAT3 inh – reduces IL-6 driven STAT3 reporter signal. U3A cells, IL-6 STAT3-luciferase reporter, luminescence; host cell line lacks STAT1. inhibition, % at 5.5 µM. actives 0.89% (n = 190,000). AID 862;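 active means inhibition above the mean inhibition across all screened compounds plus 3 SD, cut at about 44% in these data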;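 further: 0% = DMSO only wells and 100% = 100 µM nifuroxazide control wells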
# PERK inh – human PERK inhibition, primary cell-based screen. AID 1416. inhibition, % at 5.6 µM. CHO PERK-DD fusion, SEAP luminescence translation reporter. Q9NZJ5. actives 0.17% (n = 220,000);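 active means inhibition above the mean inhibition of all tested compounds plus 3 SD, set separately per screening campaign, cut at about 2.9% in these data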;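 further: PERK kinase domain activated by AP20187 dimerizer at 100 nM; 0% = DMSO with dimerizer and 100% = rapamycin at 8.4 µM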
# STAT3 activator – activators of IL-6 induced STAT3 signaling; actives 0.91% (n = 190,000); activation (% of control), % at 5.6 µM; U3A cells, IL-6 STAT3-luciferase reporter, luminescence; 100% = signal with IL-6 EC80 alone;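 active means activation above the screen-wide mean of compound activation plus 3 SD, cut at about 130% in these data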;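 further: 0% = background luminescence of wells with medium and substrate only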
#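 Material: STAT3-luciferase reporter U3A cells. Controls: IL-6-treated wells, 100% activation. Read-out: % activation versus median of IL-6-stimulated wells. Probe or stimulus: IL-6 stimulus at 33 ng/mL final. Timing: compound 1 h, then IL-6 6 h at 37 °C. Signal: reporter luminescence signal.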
# Starred values were filed as active, the others as inactive; u = inconclusive; x = no result given.
SMILES,Platelet DG rel,STAT1 inh,STAT3 inh,PERK inh,STAT3 activator
CC(=O)c1ccc(NC(=O)c2cnn3ccccc23)cc1,27,85*,83*,0,36
COc1ccc(C(=O)Nc2cc(OC)nc(OC)n2)cc1,56*,-34,27,-1,80
CCCNC(=O)c1cc2c3ccccc3n(C)c2s1,3,2,-20,0,122
O=C(CCN1C(=O)/C(=C/c2ccccc2)SC1=S)Nc1ccccn1,13,x,x,x,x
COc1ccc(NC(=O)CCc2nc3ccccc3[nH]2)cc1,-3,-7,6,1,106
CN1CCC(N(C)C(=S)NCCc2ccccc2)CC1,2,-9,2,1,100
O=C1CCCCC1Sc1nnc(-c2ccc3c(c2)OCO3)o1 (stereo not drawn),11,87*,105*,1,13
COc1cc([N+](=O)[O-])cc2sc(NC(=O)C(C)(C)C)nc12,-2,-21,-4,3.5*,107
CCOc1ccc(C2=Nn3c(nnc3-c3ccccc3OC)SC2)cc1,5,-16,-49,-1,146*
Cc1c(C(=O)N2CCCC2)sc(NC(=O)c2ccc(Cl)cc2)c1C#N,58*,-6,10,0,93
O=C(Cn1cnc2c(cnn2-c2ccccc2)c1=O)OCc1ccccc1,10,-7,4,1,102
O=C(NC1(O)C(=O)c2ccccc2C1=O)c1ccccc1,14,-2,5,2,98
COc1ccc(-c2cc(C(=O)N/N=C/c3sccc3C)c3ccccc3n2)c(OC)c1,1,-8,-44,-2,135*
COc1ccccc1C(=O)NNC(=O)c1nn(Cc2ccccc2)c(=O)c2ccccc12,1,9,-38,0,135*
CC(C)Cc1nc2c(nnn2Cc2ccccc2F)c(=O)[nH]1,17,x,x,0,x
Cc1cc(C)c(S(=O)(=O)Nc2cc(SCC(=O)O)c(O)c3ccccc23)cc1C,-6,4,-42,1,135*
Oc1c(/C=N/c2ccccn2)sc2ccccc12,86*,x,x,0,x
COc1ccc(CC(=O)N2CCN(c3ccc(C4=NNC(=O)CC4C)cc3)CC2)cc1 (stereo not drawn),67*,3,6,0,102
O=C(O)Cn1nnnc1SCC(=O)Nc1ccc(F)cc1F,2,8,7,0,96
O=C(O)c1ccccc1NSc1ccccc1[N+](=O)[O-],-4,6,9,0,95
COC(=O)C(C)Oc1ccc(-c2nccc(-c3cccs3)n2)cc1 (stereo not drawn),3,-19,4,1,101
Cc1ccccc1-n1c(=O)cc(N2CCCCCC2)[nH]c1=O,-8,-2,-3,1,103
Cc1ccc(N=C/C(C(=O)C(F)(F)F)=C(\O)c2cccs2)cc1,6,54*,84*,-1,27
Cc1ccc(C(=O)Nc2cnc3ccccc3c2)cc1,x,91*,110*,-2,9
Cn1c(=O)cc(C(=O)N/N=C/c2ccc(Cl)cc2)[nH]c1=O,6,x,x,2.9*,x
SMILES,Platelet DG rel,STAT1 inh,STAT3 inh,PERK inh,STAT3 activator
Cn1c2ccccc2c2cc(C(=O)NNC(=O)CCl)sc21,-1,-37,-25,1,137*
COc1ccccc1NC(=O)NC1(C(=O)N2CCCCCC2)CCCCC1,53*,0,4,1,98
Cc1ccc(N/C(N)=N/c2nc(CSc3nnc(C)s3)cc(=O)[nH]2)c(C)c1,4,5,-25,3,135*
COC(=O)C(C)Sc1nc2c([nH]c3ccccc32)c(=O)n1C (stereo not drawn),0,7,-32,0,133*
O=C(CSc1nc2ccccc2o1)N1CCOCC1,7,x,x,x,x
COC(=O)c1sccc1NC(=O)Nc1cc(C)ccc1OC,8,x,x,x,x
Cc1nc2ccccc2c(=O)n1NC(=O)c1cccc(Cl)c1,1,x,x,x,x
CCCCCCCCCn1c2c(c(=N)c3c1CCC3)CCCC2,8,52*,76*,0,39
O=C(NN=C1CCCCCCC1)c1ccccn1,-1,-21,-6,2,108
O=C(NCc1ccccc1)C(c1ccccc1)N(C(=O)c1csnn1)C1CCCC1 (stereo not drawn),2,x,x,x,x
Cn1cc(/C=N/n2cnc3scc(-c4ccc(Cl)cc4)c3c2=O)c2ccccc21,4,0,-40,1,135*
CN1C=C(C(F)(F)F)C=C/C1=C(\C#N)c1nnc2n1CCCCC2,1,-4,-2,3.1*,107
c1ccc2c(c1)nnn1c3ccccc3nc21,15,-51,48*,0,60
CCN(CC)CCn1c(NC(=O)c2ccc(Cl)cc2)nc2ccccc21,13,-16,-42,-1,136*
Cc1nc2sccn2c(=O)c1S(=O)(=O)Nc1ccc(N2CCN(S(C)(=O)=O)CC2)cc1,-6,x,x,x,x
CCc1ccc(C2=NN(C(=O)OC)C(O)(C(F)(F)F)C2)cc1 (stereo not drawn),-4,38*,69*,1,48
O=c1[nH][nH]c(-c2ccccc2)c1C=Nc1cccc(Cl)c1,-3,-2,11,2.9*,100
CC(=O)Nc1ccc(NC(=O)C(C)n2nc(C)c([N+](=O)[O-])c2C)cc1 (stereo not drawn),4,-2,14,3.0*,96
Cc1noc(/C=C/Nc2ccc(F)cc2F)c1[N+](=O)[O-],20,-50,24,1,85
O=C1c2ccccc2C(=O)C1c1ccnc2ccccc12,7,43*,58*,-1,53
Cc1cnc(NC(=O)c2ccc(OCC3CCCO3)cc2)s1 (stereo not drawn),8,51*,78*,0,38
CC1CC(=O)C2=C(C1)Nc1ccccc1N=C2 (stereo not drawn),-5,10,-4,-1,104
Cc1cccc(C(=O)Nc2ccc(N3CCN(c4ccc(C(F)(F)F)cn4)CC3)nc2)c1,3,x,x,1,x
CCc1ccc(Nc2cc(C)nc3ncnn23)cc1,3,x,x,x,x
CCOC(=O)N1CCC(NC(=O)c2cc3c(-c4cccc(OC)c4)nn(C)c3s2)CC1,2,-9,12,1,95
SMILES,Platelet DG rel,STAT1 inh,STAT3 inh,PERK inh,STAT3 activator
COc1ccc(C(=O)Nn2c(SCC(=O)NCc3ccccc3)nc3ccccc3c2=O)cc1,-3,6,42,0,67
Cc1ccc(-c2c(C#N)c(N)n(-c3ccc(C)cc3)c(=O)c2C#N)cc1,u,5,10,0,92
c1ccc(CSc2ncnc3c2cnn3-c2ccccc2)cc1,-10,-3,6,1,93
Cc1onc(-c2c(Cl)cccc2Cl)c1C(=O)ONC(=O)c1cc(C(F)(F)F)cc(C(F)(F)F)c1,-7,x,x,3.0*,x
C1=C(c2cccc3ccccc23)N2CCN=C2S1,2,10,-54,0,150*
COC(=O)c1ccc(OC(=O)CS(=O)c2ccccc2[N+](=O)[O-])cc1 (stereo not drawn),2,31,-11,0,122
CCc1nnc(NC(=O)CSc2nnc(-c3ccco3)n2CCOC)s1,7,0,11,1,95
COC(=O)C1=C(C(=O)OC)[C@@H]2N(C)c3ccc(OC)cc3[C@@]23C[C@@H](C(=O)OC)N(C(=O)NC2CCCCC2)C3=N1,1,x,x,x,x
Cc1cccc(NC(=O)C2CCN(S(=O)(=O)c3ccc4c(c3)NC(=O)CO4)CC2)c1,6,x,x,x,x
COc1ccc(-c2nn(C)c3sc(C(=O)N4CCOCC4)cc23)cc1OC,-2,2,30,-1,80
COC(=O)C1=C(C)NC(C)=C(C(=O)OC)C1c1ccc2ccccc2n1,-4,2,7,0,100
COc1ccc(CC(=O)NCc2n[nH]c(=S)n2-c2ccccc2OC)cc1,0,2,-6,0,107

# Screening results (PubChem)
